8 compounds from ChEMBL document CHEMBL2311405, “Synthesis and biological evaluation of indenoisoquinolines that inhibit both tyrosyl-DNA phosphodiesterase I (Tdp1) and topoisomerase I (Top1)” (J Med Chem, 2013) can be followed below.

The structures appear in SMILES notation. Calls of active or inactive are those of the source. No cut-off for these calls is given here.

Experiment [1] has as its target T1, DNA topoisomerase 1 (Homo sapiens) (UniProt P11387).
T1 sequence (whole entry): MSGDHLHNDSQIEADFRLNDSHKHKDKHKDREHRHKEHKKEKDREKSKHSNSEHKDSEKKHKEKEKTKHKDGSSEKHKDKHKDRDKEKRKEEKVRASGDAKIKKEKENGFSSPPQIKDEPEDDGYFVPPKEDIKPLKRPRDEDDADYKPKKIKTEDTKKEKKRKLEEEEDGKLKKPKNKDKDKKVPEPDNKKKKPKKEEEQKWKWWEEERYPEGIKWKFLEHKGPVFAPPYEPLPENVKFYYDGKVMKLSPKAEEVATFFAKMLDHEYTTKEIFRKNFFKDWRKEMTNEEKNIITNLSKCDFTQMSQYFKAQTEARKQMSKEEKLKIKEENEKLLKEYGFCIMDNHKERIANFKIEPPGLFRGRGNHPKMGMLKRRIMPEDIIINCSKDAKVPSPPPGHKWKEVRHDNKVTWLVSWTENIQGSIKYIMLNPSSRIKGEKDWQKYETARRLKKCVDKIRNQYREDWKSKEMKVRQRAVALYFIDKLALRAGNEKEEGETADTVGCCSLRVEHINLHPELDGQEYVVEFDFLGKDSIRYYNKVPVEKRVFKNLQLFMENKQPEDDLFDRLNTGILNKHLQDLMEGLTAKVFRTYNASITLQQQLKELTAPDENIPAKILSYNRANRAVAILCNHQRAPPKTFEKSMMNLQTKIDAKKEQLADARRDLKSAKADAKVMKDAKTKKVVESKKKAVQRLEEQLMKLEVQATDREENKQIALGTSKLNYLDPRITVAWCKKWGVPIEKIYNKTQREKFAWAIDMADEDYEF
The experiment is described as follows: Inhibition of recombinant Top1 (unknown origin) using 3'-[32P]-end-labeled 117 bp oligonucleotide as substrate after 20 mins by SDS-PAGE analysis relative to 1 uM camptothecin.

In experiment [2] the target is T1, DNA topoisomerase 1 (Homo sapiens). The experiment is described as follows: Inhibition of recombinant Top1 (unknown origin) using 3'-[32P]-end-labeled 117 bp oligonucleotide as substrate assessed as suppression of DNA cleavage at 100 uM by SDS-PAGE analysis. In short, it runs like this:
(§1)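 3′-[32P]-end-labeled 117-bp DNA at 2 nM incubated with recombinant Top1 at 25 °C for 20 min across a range of compound concentrations. Stopped with SDS (0.5% final) plus formamide loading dye, then 20% denaturing PAGE. Dried gels were phosphorimaged.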

In experiment [3] the target is Tyrosyl-DNA phosphodiesterase 1 (Homo sapiens, UniProt Q9NUW8). The experiment is described as follows: Inhibition of recombinant Tdp1 (unknown origin) using 5'-[32P]-labeled single-stranded DNA oligonucleotide containing 3'-phosphotyrosine as substrate after 15 mins by PAGE analysis.
Experiment [4] relates to OVCAR-3. The experiment is described as follows: Growth inhibition of human OVCAR3 cells. Format: functional.
Experiment [5] deals with SN12C. The experiment in a line: Growth inhibition of human SN12C cells. Format: functional.
Experiment [6] concerns SF-539. The experiment is described as follows: Growth inhibition of human SF539 cells. Format: functional. In short, it runs like this: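 Human cancer cell line panel, compounds tested at concentrations up to 10 μM. GI50 per cell line is the mean of two determinations where a standard error is given, otherwise from one determination.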
The test system of experiment [7] is DU-145. The experiment in a line: Growth inhibition of human DU145 cells. Format: functional.
Experiment [8] deals with MDA-MB-435. The experiment in a line: Growth inhibition of human MDA-MB-435 cells. Format: functional.
Experiment [9] deals with UACC-62. The experiment in a line: Growth inhibition of human UACC62 cells. Format: functional.
The target in experiment [10] is T1, DNA topoisomerase 1 (Homo sapiens). The experiment in a line: Inhibition of recombinant Top1 (unknown origin) using 3'-[32P]-end-labeled 117 bp oligonucleotide as substrate after 20 mins by SDS-PAGE analysis relative to 1 uM MJ-3-65.
The test system of experiment [11] is HCT-116. The experiment is described as follows: Growth inhibition of human HCT116 cells. Format: functional.
In experiment [12] the test system is HOP-62. The experiment is described as follows: Growth inhibition of human HOP62 cells. Format: functional.
The target of experiment [13] is T1, DNA topoisomerase 1 (Homo sapiens). The experiment is described as follows: Inhibition of recombinant Top1 (unknown origin) using 3'-[32P]-end-labeled 117 bp oligonucleotide as substrate after 20 mins by SDS-PAGE analysis. In outline:
as §1

Sequence of Tyrosyl-DNA phosphodiesterase 1 (Q9NUW8 whole entry): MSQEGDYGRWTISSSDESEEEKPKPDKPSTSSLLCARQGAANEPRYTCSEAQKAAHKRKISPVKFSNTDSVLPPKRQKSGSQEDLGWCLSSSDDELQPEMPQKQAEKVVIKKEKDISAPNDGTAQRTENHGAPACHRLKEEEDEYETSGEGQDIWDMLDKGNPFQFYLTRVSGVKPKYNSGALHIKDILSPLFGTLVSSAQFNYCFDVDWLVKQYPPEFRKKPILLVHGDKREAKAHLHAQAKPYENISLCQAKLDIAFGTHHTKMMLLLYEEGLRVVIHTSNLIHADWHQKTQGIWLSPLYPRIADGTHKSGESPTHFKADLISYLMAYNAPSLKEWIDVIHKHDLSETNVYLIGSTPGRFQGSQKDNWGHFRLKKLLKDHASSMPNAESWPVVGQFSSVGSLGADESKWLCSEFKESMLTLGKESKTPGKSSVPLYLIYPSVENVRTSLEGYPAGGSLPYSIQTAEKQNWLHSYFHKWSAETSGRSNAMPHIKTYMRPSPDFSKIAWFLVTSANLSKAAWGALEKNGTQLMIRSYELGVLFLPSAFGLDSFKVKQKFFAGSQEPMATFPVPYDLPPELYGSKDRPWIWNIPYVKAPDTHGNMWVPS

`COc1cccc2c1-c1c(c3ccc([N+](=O)[O-])cc3c(=O)n1CCCN)C2=O`: the inhibition result in experiment [1] was “Active”.
As for `CN(C)CCCn1c2c(c3ccc(C#N)cc3c1=O)C(=O)c1cc3c(cc1-2)OCO3`, the inhibition result in [2] is “Active”. Further, the concentration for half-maximal inhibition (IC50) in [3] is over 111000 nM.
With `CN(C)CCCn1c2c(c3ccc(C#N)cc3c1=O)C(=O)c1ccccc1-2`, the GI50 was 1720 nM in experiment [4]; 190 nM in experiment [5]; 1120 nM in experiment [6]; 240 nM in experiment [7]; 620 nM in [8]; 190 nM in experiment [9]. The concentration for 50% growth inhibition (GI50) in experiment [11] amounted to 50 nM; in [12], 260 nM. Also, the inhibition entry in experiment [10] is “Active”.
As to `NCCCn1c2c(c3ccc(NCC(=O)O)cc3c1=O)C(=O)c1ccccc1-2`, the concentration for 50% growth inhibition (GI50) in [4] worked out at 1600 nM; in [5], 490 nM; in experiment [6] it was 1790 nM; in [7] it was 1510 nM; in [8] it was 1140 nM; in experiment [9], 720 nM. For the same compound, the GI50 was 330 nM in experiment [11] and 650 nM in experiment [12]. Moreover, in experiment [13], the inhibition result is “inactive”.
Take `COc1ccc2c(c1)C(=O)c1c-2n(CCCN)c(=O)c2cc([N+](=O)[O-])ccc12`: the 50% growth inhibitory concentration (GI50) in [5], in [6], in experiment [9], in experiment [11] and in experiment [12] was under 10 nM each time. For the same compound, the inhibition result in [1] is “Active”.
For `COc1ccc2c(c1)C(=O)c1c-2n(CCCN(C)C)c(=O)c2cc(I)ccc12`, the inhibition entry in [2] and in experiment [10] was “Active” throughout.
Consider `COC(=O)C(=O)Nc1ccc2c3c(n(CCCN)c(=O)c2c1)-c1ccccc1C3=O`, for which the GI50 in experiment [4] was found to be 4010 nM; in [5], 2530 nM; in experiment [6], 6900 nM; in [7] it was 1110 nM; in experiment [8], 3360 nM; in [9], 1220 nM. For the same compound, the GI50 in [11] came to 570 nM; in [12], 650 nM. Besides, the 50% inhibitory concentration (IC50) in experiment [3] came to 45000 nM. Further, in experiment [13], the inhibition entry is “inactive”.
For `COc1ccc2c(c1)-c1c(c3ccc([N+](=O)[O-])cc3c(=O)n1CCCn1ccnc1)C2=O`, the GI50 in experiment [4] is 30 nM; in experiment [5], under 10 nM; in [6], under 10 nM; in experiment [7], under 10 nM; in [8], 30 nM; in [9] it was under 10 nM. In addition, the GI50 in [11] and in [12] was under 10 nM each time. Further, the inhibition result in experiment [2] is “inactive”. Further, the inhibition entry in experiment [10] is “Active”.

What is called IC50 is the concentration needed to halve the response being measured. Broadly, the GI50 is the concentration giving 50% growth inhibition. Lower therefore signals greater sensitivity of the cells.
